# In the library only some 3.1% were active in any assay of this set; here they are far more common.
# Cneo AK release – Cryptococcus neoformans lysis via adenylate kinase release. C. neoformans lysis, adenylate kinase release luminescence, 4 h; normalised: neutral wells 0, clomiphene wells 100. lysis activity, % at 15 µM. hit rate 0.2% among 360,000. AID 651654;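 active = mean lysis activity across replicates of at least 80%, whatever share of replicates individually reach that level; inactive = mean lysis activity below 80%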
#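 Assay system: C. neoformans cells. Amount: yeast cell density of 5 × 10^6 cells/mL. Technique: AK luminescence. Buffer or medium: YPD. Times: static 4 h at 37 °C with compound, 1 h detection. Dosing: single-point compound dose. Read-out: lysis from increased AK signal.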
# rRNA inh HTS – selective bacterial rRNA inhibition in E. coli. E. coli WT GFP vs humanized-ribosome RFP mutants, fluorescence, 24 h; stronger effect = lower value; DMSO median 0, no signal -100. hit rate 1.6% among 350,000. GFP signal change (wild-type ribosome), % (no concentration beside the values);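 active = significant combined selectivity score with lowered wild-type GFP, culture density cut under 30%, mutant RFP and density less affected; inactive = any of these conditions unmet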
# E-sel inducer – E-selectin induction on HUVECs; P16581; HUVEC E-selectin immunofluorescence imaging; normalized: neutral wells 0, TNF-alpha wells 100; activation, % at 7.58 µM; hit rate 0.37% among 260,000; AID 686992;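 active = mean E-selectin-positive cell signal at least 10% of the positive control, reached in at least 60% of replicates, without over 20% cell loss; inconclusive = no rule given, readout overlaps actives, possibly toxicity-flagged; inactive = the rest, including those meeting only one limit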
# Target sequence (P16581 whole entry, looked up): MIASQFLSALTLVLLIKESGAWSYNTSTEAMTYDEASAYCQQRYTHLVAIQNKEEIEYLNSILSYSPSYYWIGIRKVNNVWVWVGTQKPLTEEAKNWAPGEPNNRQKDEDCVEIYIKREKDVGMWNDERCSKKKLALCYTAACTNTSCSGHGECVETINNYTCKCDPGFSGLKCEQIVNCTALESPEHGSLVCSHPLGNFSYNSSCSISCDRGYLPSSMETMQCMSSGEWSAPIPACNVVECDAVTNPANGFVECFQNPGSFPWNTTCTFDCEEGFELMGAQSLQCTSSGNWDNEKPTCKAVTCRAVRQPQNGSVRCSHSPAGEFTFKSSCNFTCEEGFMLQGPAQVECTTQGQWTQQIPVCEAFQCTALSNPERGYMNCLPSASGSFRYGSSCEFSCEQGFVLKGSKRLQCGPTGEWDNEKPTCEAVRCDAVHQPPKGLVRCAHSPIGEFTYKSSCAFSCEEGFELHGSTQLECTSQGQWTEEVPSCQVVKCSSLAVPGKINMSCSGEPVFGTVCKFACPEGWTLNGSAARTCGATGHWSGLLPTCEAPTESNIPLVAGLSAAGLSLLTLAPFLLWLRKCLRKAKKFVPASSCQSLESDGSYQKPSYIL
#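 Read-out basis: % PE-positive cells; Test system: HUVEC primary endothelial cells; Technique: immunofluorescence imaging; Dosing: single-point compound dose.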
# miR-122 sensor – blocks miR-122 activity in Huh7 sensor cells. activation (reporter increase), % at 12.5 µM. AID 602342. Huh7 miR-122 Renilla luciferase sensor, 48 h; neutral wells = 0, positive control = 100. hit rate 0.3% among 340,000;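 active = mean replicate activation score at least 90 and every replicate individually at or above 90; inconclusive = only one of the two criteria met; inactive = neither criterion met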;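 also: higher luciferase means less miR-122 activity so hits act as miR-122 inhibitors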
# DENV2 CPE – inhibitors of DENV2 cytopathic effect; hit rate 1.7% among 350,000; DENV2-infected cells, cytopathic effect rescue, plate reader; CPE inhibition, % at 9.99 µM; AID 651640; in the data active = CPE inhibition above about 20%, passing the limit was not always enough; inconclusive = no clear call, values can overlap the other calls; tested in BHK-21 cells;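 also: 0% = median of neutral control wells and 100% = median of positive control wells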
# HepG2 cytotox – kills or reduces viability of HepG2 cells | shares compounds with rRNA inh HTS | ATP luminescence, 72 h | activity change, negative = cytotoxicity, unspecified at 26 µM | 30 tested, under 10 active | AID 743480;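 active = compounds whose fitted half-maximal signal-loss concentration is at most twice their highest valid dose; inconclusive = flat curve with 30 to 70% signal loss, or poor fit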
# AID977621 – growth inhibition of wild-type GFP E. coli, dose response, H69 mutant RFP, cherry-pick; shares compounds with rRNA inh HTS; E. coli wild-type GFP strain growth, fluorescence, 24 h; activity change, negative = inhibition at 50 µM; 1,900 tested, under 10 active; AID 977621;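 active = Wild-type ribosome reporter drop at least double the humanized mutant ribosome reporter drop, growth loss under a set limit; inconclusive = no clear call, values can overlap the other calls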;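 also: wild-type GFP and H69 mutant RFP strains grown together 50/50 in each well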
# AID977628 – growth of wild-type and h24-humanized E. coli strains – h24 mutant RFP vs wild-type GFP, cherry-pick, dose response; shares compounds with rRNA inh HTS; E. coli WT GFP strain growth, fluorescence, 24 h; activity change, negative = inhibition at 50 µM; 1,900 tested, under 10 active; AID 977628;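 active = compound lowering the normal-ribosome reporter at least twice as much as the humanized-ribosome reporter, growth loss under a set limit; inconclusive = no clear call, values can overlap the other calls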;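 also: wild-type GFP and h24 humanized RFP strains co-cultured 1 to 1 per well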
# * = called active by the depositor; u = inconclusive; x = no result shown; ! = not active in a repeat; [ ] = dose if it differs, or a comment.
SMILES,Cneo AK release,rRNA inh HTS,E-sel inducer,miR-122 sensor,DENV2 CPE,AID977621,AID977628,others
Cc1ccc(-c2c[n+](CC(=O)OCc3ccccc3)c3n2CCC3)cc1,-2,-14*,x,-4,-4,-20,-8.4,
O=C(Nc1ccc(Nc2ccccc2)cc1)c1ccc(F)cc1,-4,-21*,0,-11,4,-3.5,-13,
COc1ccc(S(=O)(=O)N(C)C[C@H]2Oc3ccc(NC(=O)CCCN(C)C)cc3C(=O)N([C@H](C)CO)C[C@H]2C)cc1,1,3,21,0[16.7 µM],-2,x,x,
CSc1ccccc1OCc1cc(C(=O)N(C)Cc2nonc2C)no1,0,-30*,x,-9,-8,-14,-12,
Cc1ccc(S(=O)(=O)NCC[C@H]2CC[C@@H](NC(=O)Nc3ccccc3F)[C@@H](CO)O2)cc1,-1,2,-1,x,16,x,x,
Cn1cc(CN2CCCC(C(=O)c3cccs3)C2)c(-c2cccc(Cl)c2)n1 (stereo not drawn),0,-25*,x,-8,0,-1.8,-2.9,
Cc1noc(C)c1NC(=O)Nc1ccc2c(c1)C(=O)N([C@H](C)CO)C[C@@H](C)[C@@H](CN(C)C(=O)Nc1ccc3c(c1)OCO3)OCCCC[C@@H](C)O2,-1,-41*,0,2[16.7 µM],-1,x,u,HepG2 cytotox=18
Cc1cc([N+](=O)[O-])nn1CC(=O)Nc1cc(F)ccc1F,x,-18*,0,x,-7,-16,u,
COc1ccc(S(=O)(=O)N2c3ccccc3OCC2C)cc1 (stereo not drawn),x,-41,x,55,-6,x,x,
NS(=O)(=O)c1ccc(NC(=S)NC(=O)c2ccc(Br)o2)cc1,4,-3,x,2,-1,x,x,
COc1ccc(CCNC(=O)CCS(=O)(=O)c2ccc3c(c2)NC(=O)CS3)cc1OC,0,9,0,-5,-4,x,x,
CC(=O)Nc1cccc(OCc2ccc([N+](=O)[O-])cc2)c1,x,-23*,0,x,-1,-6,-6.6,
COc1ccccc1S(=O)(=O)N[C@@H]1CC[C@H](CCNC(=O)C2CC2)O[C@H]1CO,-2,2,-1,x,-1,x,x,
COc1ccc(N2C(=O)C3C(c4ccc(C(=O)O)cc4)NC(Cc4ccccc4)(C(=O)O)C3C2=O)c([N+](=O)[O-])c1 (stereo not drawn),x,-19*,4,x,-2,3.8,3.9,
CN(C)C(=O)[C@@H]1[C@@H](CO)[C@@H]2Cn3c(ccc(C4=CCCC4)c3=O)[C@H]1N2C(=O)Nc1ccccc1,1,-1,0,x,3,x,x,
CC(C)c1ccc(-c2nc3ccccc3s2)cc1,x,-16*,x,x,-4,-3.1,-4.9,
O=C(C[C@@H]1CC[C@@H]2[C@H](COC[C@H](O)CN2Cc2ccc(Cl)cc2)O1)NCc1cccc(F)c1,2,-7,0,-6[16.7 µM],10,x,x,
CCOC(=O)c1cnc2c(ccc3ccccc32)c1NCCCN(C)C,-5,-26*,0,-2,1,-4.3,x,
COC(=O)c1c(C)oc(C)c1S(=O)(=O)NC(c1ccccc1)c1ccccc1,7,-35*,4,48,-8,-21,x,
C[C@@H]1CN([C@@H](C)CO)S(=O)(=O)c2ccc(C3=CCCCC3)cc2O[C@H]1CN(C)Cc1cccnc1,-1,-30,1,x,2,x,x,
CS(=O)(=O)NCCSc1cc(C(F)(F)F)nc2ccccc12,x,-20*,1,x,-4,x,u,
COc1ccccc1CNC(=O)C[C@H]1CC[C@@H]2[C@H](COc3ccc(NC(=O)Nc4ccc(F)c(F)c4)cc3C(=O)N2C)O1,-4,-10,0,-16[16.7 µM],-3,x,x,
C[C@@H]1CN([C@H](C)CO)C(=O)c2cccc(NC(=O)Nc3ccc4c(c3)OCO4)c2O[C@@H]1CN(C)C(=O)Nc1ccc2c(c1)OCO2,-1,-19*,1,-10[16.7 µM],0,-10,u,
CC(C)c1cn(CC[C@@H]2CC[C@H](NC(=O)C3CCCC3)[C@@H](CO)O2)nn1,2,2,0,-5[16.7 µM],-2,x,x,
O=C([C@H]1N[C@H]2c3ccc(-c4ccccc4F)c(=O)n3C[C@H]2[C@@H]1CO)N1CCc2ccccc2C1,-3,-3,0,x,1,x,x,
SMILES,Cneo AK release,rRNA inh HTS,E-sel inducer,miR-122 sensor,DENV2 CPE,AID977621,AID977628,others
CC(C)(C)OC(=O)N1CCC(NC(=O)c2nc[nH]c2C(=O)NC2CCN(C(=O)OC(C)(C)C)CC2)CC1,-1,18,0,0,-7,x,x,
CCOC(=O)c1cnc2c(c(C)nn2C)c1Oc1ccc(OC)cc1,4,-14*,x,0,7,3.8,-8.2,
CO[C@H]1CN(C)C(=O)c2cccc(C#N)c2OC[C@@H]2O[C@H](CC[C@H]2OC)CCN(C)C(=O)[C@@H]1C,-6,4,0,x,-3,x,x,
N#C/C(=N\Nc1ccccc1)C(N)=S,4,-34,x,-6,-2,x,x,
COc1ccc(OC(C)C(=O)Nc2cccc(F)c2)cc1 (stereo not drawn),x,-23*,x,0,-1,-1.8,u,
CO[C@H]1CN(C)C(=O)c2ccc(NC(C)=O)cc2OC[C@@H](C)N(Cc2nccs2)C[C@@H]1C,2,-3,0,-5[16.7 µM],-7,x,x,
COc1ccc(CN(C)C[C@H]2Oc3ccc(NC(=O)C4CC4)cc3CC(=O)N([C@H](C)CO)C[C@H]2C)cc1,-2,1,0,-1[16.7 µM],-3,x,x,
CCSc1nc2ccccc2c(=O)n1CCc1ccc(OC)c(OC)c1,-3,-33*,1,0,3,x,u,
COc1ccc(CN(C)C[C@@H]2Oc3ccc(NS(=O)(=O)c4c(C)noc4C)cc3CC(=O)N([C@H](C)CO)C[C@H]2C)cc1,x,4,0,8[16.7 µM],-4,x,x,
CCOc1ccc2nc(SCC(=O)Nc3nonc3C)[nH]c2c1,x,-20*,5,x,2,-15,-10,
Cc1cccc2nc(-c3cccnc3)c(NCCC(C)C)n12,x,13,0,x,13,x,x,
COc1ccc(S(=O)(=O)Nc2ccc(N3CCOCC3)cc2)cc1,0,8,0,1,9,x,x,
C[C@@H]1CCCCO[C@H](CN(C)C)[C@H](C)CN([C@@H](C)CO)C(=O)c2cc(NC(=O)Nc3cccc4ccccc34)ccc2O1,-4,-36*,0,0[16.7 µM],17,-3.2,0.029,
COc1cccc(NC(=O)c2ccc(-c3ccc([N+](=O)[O-])cc3)o2)c1,x,-28*,x,x,-1,-23,x,
COc1ccc(Cl)cc1NC(=O)CN(C)CC(=O)Nc1ccccc1-c1ccccc1,0,-24*,-1,2,-1,-9.7,x,

# Compound activity deposited in PubChem BioAssay by Broad Institute.
